Data: ChEMBL document CHEMBL1142301, “2'-deoxy cyclic adenosine 5'-diphosphate ribose derivatives: importance of the 2'-hydroxyl motif for the antagonistic activity of 8-substituted cADPR derivatives” (J Med Chem, 2008)
Calls of active or inactive are those of the source. The calls are words filed in the database; no cut-off is given here.

Experiments:
[1] = system: Jurkat; assay: Agonist activity at human cADPR receptor in Jurkat T cells assessed as stimulation of calcium release at 100 uM; format: functional, cell-based
Procedure, shortened: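 Saponin-permeabilized Jurkat T cells in intracellular buffer (20 mM HEPES, 110 mM KCl, 2 mM MgCl2, 5 mM KH2PO4, 10 mM NaCl, pH 7.2) with no extracellular Ca2+. Cells were kept on ice 2 h to reseal stores, then reloaded with ATP plus creatine phosphate/creatine kinase. Compound was added once stores were refilled. Ca2+ read by fura2 free acid (ex 340/380, em 495 nm), calibrated with CaCl2 and EGTA/Tris.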

[2] = system: Jurkat; assay: (§1) Antagonist activity at human cADPR receptor in Jurkat T cells assessed as inhibition of cyclic ADP-ribose-induced calcium release; format: functional, cell-based
Procedure, shortened: (§2)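 Jurkat T cells were saponin-permeabilized, resealed 2 h on ice and reloaded with Ca2+ via ATP and a creatine phosphate/creatine kinase regenerating system, in pH 7.2 KCl/HEPES intracellular buffer. Analogue inhibition of Ca2+ release evoked by 30 µM cADPR was followed by fura2 ratio (340/380 nm ex, 495 nm em), calibrated per run. IC50 values were taken from concentration–response curves.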

[3] = system: Jurkat; assay: Antagonist activity at human cADPR receptor in Jurkat T cells assessed as inhibition of inositol-1,4,5-triphosphate-induced calcium release; format: functional, cell-based
Procedure, shortened: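 Permeabilized, store-reloaded Jurkat T cells in pH 7.2 intracellular buffer with fura2 free acid (ex 340/380 nm, em 495 nm). Analogues were tested at 100 µM against Ca2+ release triggered by 4 µM InsP3.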

[4] = (§3) Agonist activity at human cADPR receptor in sea urchin egg homogenates assessed as stimulation of calcium release; format: functional, tissue-based, Lytechinus pictus
Procedure, shortened: (§4)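 Lytechinus pictus eggs were spawned by intracoelomic 0.5 M KCl, dejellied and washed. Eggs were homogenized in 250 mM K gluconate, 250 mM N-methylglucamine, 20 mM HEPES, 1 mM MgCl2, pH 7.2, with 1 mM ATP, creatine kinase, phosphocreatine and protease inhibitors. Ca2+ read with 3 µM fluo-3 at 17 °C (ex 506, em 526 nm) in stirred homogenate. EC50/IC50 values come from concentration–response curves.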

[5] = Antagonist activity at cADPR receptor in sea urchin egg homogenates assessed as inhibition of calcium release; format: functional, tissue-based, Lytechinus pictus; procedure, shortened: as §4
[6] = as §1; format: functional, cell-based; procedure, shortened: as §2
[7] = system: Jurkat; assay: Agonist activity at human cADPR receptor in Jurkat T cells assessed as stimulation of calcium release at 100 uM
[8] = system: Lytechinus pictus; assay: Agonist activity at human cADPR receptor in intact sea urchin egg assessed as stimulation of calcium release; format: functional
Procedure, shortened: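 Intact Lytechinus pictus eggs were microinjected with rhod dextran (~10 µM intracellular), then exposed to 100 or 400 µM analogue in the bath. Ca2+ was imaged by confocal microscopy (ex 543 nm, em >560 nm).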

[9] = system: Lytechinus pictus; assay: as §3; format: functional, tissue-based; procedure, shortened: as §4

SMILES | IC50 [6] | Activity [1] | Activity [3] | further results
Nc1c2ccn3c2nc[n+]1[C@@H]1O[C@H](COP(=O)([O-])OP(=O)(O)OC[C@H]2O[C@@H]3C[C@@H]2O)[C@@H](O)[C@H]1O |  | Active |  | Activity [2]: inactive
Nc1c2nc(-c3ccccc3)n3c2nc[n+]1[C@@H]1O[C@H](COP(=O)([O-])OP(=O)(O)OC[C@H]2O[C@@H]3C[C@@H]2O)[C@@H](O)[C@H]1O |  | Active |  | 
COc1nc2c(N)[n+]3cnc2n1[C@H]1C[C@H](O)[C@@H](COP(=O)(O)OP(=O)([O-])OC[C@H]2O[C@@H]3[C@H](O)[C@@H]2O)O1 | 8 µM | Active | inactive | 
Nc1c2ncn3c2nc[n+]1[C@@H]1O[C@H](COP(=O)([O-])OP(=O)(O)OC[C@H]2O[C@@H]3[C@H](O)[C@@H]2O)[C@@H](O)[C@H]1O |  | Active | inactive | 
Nc1c2nc(-c3ccccc3)n3c2nc[n+]1[C@@H]1O[C@H](COP(=O)([O-])OP(=O)(O)OC[C@H]2O[C@@H]3[C@H](O)[C@@H]2O)[C@@H](O)[C@H]1O |  | Active |  | 
Nc1c2nc(Br)n3c2nc[n+]1[C@@H]1O[C@H](COP(=O)([O-])OP(=O)(O)OC[C@H]2O[C@@H]3C[C@@H]2O)[C@@H](O)[C@H]1O |  | Active |  | Activity [8]: Active; Activity [9]: Active

Continued, in another order:

IC50 [6] | SMILES | Activity [1] | Activity [3] | further results
6 µM | Nc1nc2c(N)[n+]3cnc2n1[C@H]1C[C@H](O)[C@@H](COP(=O)(O)OP(=O)([O-])OC[C@H]2O[C@@H]3[C@H](O)[C@@H]2O)O1 | Active | inactive | EC50 [4]: > 89 µM; IC50 [5]: 220 nM
0.2 µM | Nc1nc2c(N)[n+]3cnc2n1[C@@H]1O[C@H](COP(=O)(O)OP(=O)([O-])OC[C@H]2O[C@@H]3[C@H](O)[C@@H]2O)[C@@H](O)[C@H]1O | Active | inactive | EC50 [4]: 89 µM; Activity [7]: Active; IC50 [5]: 105 nM
10 µM | Nc1c2nc(Br)n3c2nc[n+]1[C@@H]1O[C@H](COP(=O)([O-])OP(=O)(O)OC[C@H]2O[C@@H]3[C@H](O)[C@@H]2O)[C@@H](O)[C@H]1O | Active | inactive | 
